Results taken from ChEMBL document CHEMBL1649446, “Comparative antipneumococcal activities of sulopenem and other drugs” (2009).
Converted amounts (≈) assume the structure as drawn.

What was measured:
Assay type in all cases: functional
Streptococcus pneumoniae [1] = assay: Antimicrobial activity against penicillin-susceptible Streptococcus pneumoniae by agar dilution method
Streptococcus pneumoniae [2] = assay: Antimicrobial activity against penicillin-intermediate Streptococcus pneumoniae by agar dilution method
Streptococcus pneumoniae [3] = assay: Antimicrobial activity against penicillin-resistant Streptococcus pneumoniae by agar dilution method
Summary of the method: (§1)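 Agar dilution MIC on Mueller-Hinton agar with 5% sheep blood, inocula 10^4 CFU/spot; amoxicillin-clavulanate combined 1:2; S. pneumoniae ATCC 49619 quality control each run.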

Streptococcus pneumoniae [4] = assay: Antimicrobial activity against Streptococcus pneumoniae 19A by agar dilution method; summary of the method: as §1
Streptococcus pneumoniae [5] = assay: Antimicrobial activity against Streptococcus pneumoniae 1 by time-kill analysis
Summary of the method: (§2)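 Time-kill in cation-adjusted Mueller-Hinton broth with 5% lysed horse blood; inocula 5 × 105 to 5 × 10^6 CFU/ml; drugs at MIC, 2× and 4× MIC; 35°C shaking water bath; viable counts at 0, 3, 6, 12 and 24 h. Bactericidal if ≥3 log10 CFU/ml (99.9%) reduction from original inoculum; 90% and 99% killing also scored.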

Streptococcus pneumoniae [6] = assay: Antimicrobial activity against Streptococcus pneumoniae 2 by time-kill analysis
Summary of the method: (§3)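 Time-kill in cation-adjusted Mueller-Hinton broth with 5% lysed horse blood; inocula 5 × 105 to 5 × 10^6 CFU/ml; drugs at MIC, 2× and 4× MIC; 35°C shaking water bath; viable counts at 0, 3, 6, 12, 24 h. Bactericidal = ≥3 log10 CFU/ml (99.9%) drop from original inoculum; 90%/99%/99.9% killing scored per strain.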

Streptococcus pneumoniae [7] = assay: Antimicrobial activity against Streptococcus pneumoniae 3 by time-kill analysis; summary of the method: as §3
Streptococcus pneumoniae [8] = assay: Antimicrobial activity against Streptococcus pneumoniae 4 by time-kill analysis; summary of the method: as §3
Streptococcus pneumoniae [9] = assay: Antimicrobial activity against Streptococcus pneumoniae 5 by time-kill analysis; summary of the method: as §2
Streptococcus pneumoniae [10] = assay: Antimicrobial activity against Streptococcus pneumoniae 6 by time-kill analysis; summary of the method: as §3
Streptococcus pneumoniae [11] = assay: Antimicrobial activity against Streptococcus pneumoniae 7 by time-kill analysis; summary of the method: as §3
Streptococcus pneumoniae [12] = assay: Antimicrobial activity against Streptococcus pneumoniae 8 by time-kill analysis; summary of the method: as §3
Streptococcus pneumoniae [13] = assay: Antimicrobial activity against Streptococcus pneumoniae 9 by time-kill analysis; summary of the method: as §2
Streptococcus pneumoniae [14] = assay: Antimicrobial activity against Streptococcus pneumoniae 10 by time-kill analysis; summary of the method: as §3
Streptococcus pneumoniae [15] = assay: Antimicrobial activity against Streptococcus pneumoniae 11 by time-kill analysis; summary of the method: as §3
Streptococcus pneumoniae [16] = assay: Antimicrobial activity against Streptococcus pneumoniae 12 by time-kill analysis; summary of the method: as §3
Streptococcus pneumoniae [17] = assay: Antimicrobial activity against Streptococcus pneumoniae isolate 24 by agar dilution method
Streptococcus pneumoniae [18] = assay: Antimicrobial activity against Streptococcus pneumoniae isolate 33 by agar dilution method; summary of the method: as §1
Streptococcus pneumoniae [19] = assay: Antimicrobial activity against Streptococcus pneumoniae isolate 37 by agar dilution method; summary of the method: as §1
Streptococcus pneumoniae [20] = assay: Antimicrobial activity against Streptococcus pneumoniae isolate 1055 by agar dilution method
Streptococcus pneumoniae [21] = assay: Antimicrobial activity against Streptococcus pneumoniae isolate 1146 by agar dilution method; summary of the method: as §1
Streptococcus pneumoniae [22] = assay: Antimicrobial activity against Streptococcus pneumoniae isolate 1147 by agar dilution method; summary of the method: as §1
Streptococcus pneumoniae [23] = assay: Antimicrobial activity against Streptococcus pneumoniae isolate 1384 by agar dilution method; summary of the method: as §1
Streptococcus pneumoniae [24] = assay: Antimicrobial activity against Streptococcus pneumoniae isolate 1394 by agar dilution method
Streptococcus pneumoniae [25] = assay: Antimicrobial activity against Streptococcus pneumoniae isolate 1397 by agar dilution method; summary of the method: as §1
Streptococcus pneumoniae [26] = assay: Antimicrobial activity against Streptococcus pneumoniae isolate 1424 by agar dilution method; summary of the method: as §1
Streptococcus pneumoniae [27] = assay: Antimicrobial activity against Streptococcus pneumoniae isolate 1564 by agar dilution method
Streptococcus pneumoniae [28] = assay: Antimicrobial activity against Streptococcus pneumoniae isolate 2617 by agar dilution method; summary of the method: as §1
Streptococcus pneumoniae [29] = assay: Antimicrobial activity against Streptococcus pneumoniae isolate 2686 by agar dilution method; summary of the method: as §1
Streptococcus pneumoniae [30] = assay: Antimicrobial activity against Streptococcus pneumoniae isolate 2688 by agar dilution method; summary of the method: as §1
Streptococcus pneumoniae [31] = assay: Antimicrobial activity against Streptococcus pneumoniae isolate 2874 by agar dilution method; summary of the method: as §1
Streptococcus pneumoniae [32] = assay: Antimicrobial activity against Streptococcus pneumoniae isolate 2880 by agar dilution method; summary of the method: as §1
Streptococcus pneumoniae [33] = assay: Antimicrobial activity against Streptococcus pneumoniae isolate 3260 by agar dilution method
Streptococcus pneumoniae [34] = assay: Antimicrobial activity against Streptococcus pneumoniae isolate 3263 by agar dilution method
Streptococcus pneumoniae [35] = assay: Antimicrobial activity against Streptococcus pneumoniae isolate 3275 by agar dilution method; summary of the method: as §1
Streptococcus pneumoniae [36] = assay: Antimicrobial activity against Streptococcus pneumoniae isolate 3282 by agar dilution method
Streptococcus pneumoniae [37] = assay: Antimicrobial activity against Streptococcus pneumoniae isolate 3346 by agar dilution method
Streptococcus pneumoniae [38] = assay: Antimicrobial activity against Streptococcus pneumoniae isolate 3374 by agar dilution method; summary of the method: as §1
Streptococcus pneumoniae [39] = assay: Antimicrobial activity against Streptococcus pneumoniae isolate 3412 by agar dilution method; summary of the method: as §1
Streptococcus pneumoniae [40] = assay: Antimicrobial activity against Streptococcus pneumoniae isolate 3455 by agar dilution method
Streptococcus pneumoniae [41] = assay: Antimicrobial activity against Streptococcus pneumoniae isolate 3458 by agar dilution method
Streptococcus pneumoniae [42] = assay: Antimicrobial activity against Streptococcus pneumoniae isolate 3481 by agar dilution method; summary of the method: as §1
Streptococcus pneumoniae [43] = assay: Antimicrobial activity against Streptococcus pneumoniae isolate 3587 by agar dilution method
Streptococcus pneumoniae [44] = assay: Antimicrobial activity against Streptococcus pneumoniae isolate 3681 by agar dilution method; summary of the method: as §1
Streptococcus pneumoniae [45] = assay: Antimicrobial activity against Streptococcus pneumoniae isolate 3791 by agar dilution method; summary of the method: as §1
Streptococcus pneumoniae [46] = assay: Antimicrobial activity against Streptococcus pneumoniae isolate 4747 by agar dilution method; summary of the method: as §1
Streptococcus pneumoniae [47] = assay: Antimicrobial activity against Streptococcus pneumoniae isolate 4755 by agar dilution method; summary of the method: as §1

COc1c(N2CCNC(C)C2)c(F)cc2c(=O)c(C(=O)O)cn(C3CC3)c12 (stereo unspecified) [GATIFLOXACIN]
MIC50 (Streptococcus pneumoniae [1]): 0.5 µg/mL (≈ 1.33 µM)
MIC90 (Streptococcus pneumoniae [1]): 4 µg/mL (≈ 10.7 µM)
MIC50 (Streptococcus pneumoniae [2]): 0.25 µg/mL (≈ 0.666 µM)
MIC90 (Streptococcus pneumoniae [2]): 0.5 µg/mL (≈ 1.33 µM)
MIC50 (Streptococcus pneumoniae [3]): 0.5 µg/mL (≈ 1.33 µM)
MIC90 (Streptococcus pneumoniae [3]): 1 µg/mL (≈ 2.66 µM)
MIC50 (Streptococcus pneumoniae [4]): 0.5 µg/mL (≈ 1.33 µM)
MIC90 (Streptococcus pneumoniae [4]): 0.5 µg/mL (≈ 1.33 µM)
MIC (Streptococcus pneumoniae [5]): 4 µg/mL (≈ 10.7 µM)
MIC (Streptococcus pneumoniae [6]): 0.25 µg/mL (≈ 0.666 µM)
MIC (Streptococcus pneumoniae [7]): 0.25 µg/mL (≈ 0.666 µM)
MIC (Streptococcus pneumoniae [8]): 4 µg/mL (≈ 10.7 µM)
MIC (Streptococcus pneumoniae [9]): 0.5 µg/mL (≈ 1.33 µM)
MIC (Streptococcus pneumoniae [10]): 0.25 µg/mL (≈ 0.666 µM)
MIC (Streptococcus pneumoniae [11]): 0.5 µg/mL (≈ 1.33 µM)
MIC (Streptococcus pneumoniae [12]): 0.25 µg/mL (≈ 0.666 µM)
MIC (Streptococcus pneumoniae [13]): 0.5 µg/mL (≈ 1.33 µM)
MIC (Streptococcus pneumoniae [14]): 0.25 µg/mL (≈ 0.666 µM)
MIC (Streptococcus pneumoniae [15]): 0.5 µg/mL (≈ 1.33 µM)
MIC (Streptococcus pneumoniae [16]): 0.25 µg/mL (≈ 0.666 µM)
MIC (Streptococcus pneumoniae [17]): 0.5 µg/mL (≈ 1.33 µM)
MIC (Streptococcus pneumoniae [18]): 0.5 µg/mL (≈ 1.33 µM)
MIC (Streptococcus pneumoniae [19]): 0.5 µg/mL (≈ 1.33 µM)
MIC (Streptococcus pneumoniae [20]): 16 µg/mL (≈ 42.6 µM)
MIC (Streptococcus pneumoniae [21]): 2 µg/mL (≈ 5.33 µM)
MIC (Streptococcus pneumoniae [22]): 4 µg/mL (≈ 10.7 µM)
MIC (Streptococcus pneumoniae [23]): 0.5 µg/mL (≈ 1.33 µM)
MIC (Streptococcus pneumoniae [24]): 0.5 µg/mL (≈ 1.33 µM)
MIC (Streptococcus pneumoniae [25]): 0.5 µg/mL (≈ 1.33 µM)
MIC (Streptococcus pneumoniae [26]): 0.25 µg/mL (≈ 0.666 µM)
MIC (Streptococcus pneumoniae [27]): 0.5 µg/mL (≈ 1.33 µM)
MIC (Streptococcus pneumoniae [28]): 0.5 µg/mL (≈ 1.33 µM)
MIC (Streptococcus pneumoniae [29]): 0.25 µg/mL (≈ 0.666 µM)
MIC (Streptococcus pneumoniae [30]): 0.5 µg/mL (≈ 1.33 µM)
MIC (Streptococcus pneumoniae [31]): 0.5 µg/mL (≈ 1.33 µM)
MIC (Streptococcus pneumoniae [32]): 0.25 µg/mL (≈ 0.666 µM)
MIC (Streptococcus pneumoniae [33]): 0.125 µg/mL (≈ 0.333 µM)
MIC (Streptococcus pneumoniae [34]): 0.25 µg/mL (≈ 0.666 µM)
MIC (Streptococcus pneumoniae [35]): 0.25 µg/mL (≈ 0.666 µM)
MIC (Streptococcus pneumoniae [36]): 0.125 µg/mL (≈ 0.333 µM)
MIC (Streptococcus pneumoniae [37]): 0.125 µg/mL (≈ 0.333 µM)
MIC (Streptococcus pneumoniae [38]): 0.25 µg/mL (≈ 0.666 µM)
MIC (Streptococcus pneumoniae [39]): 0.25 µg/mL (≈ 0.666 µM)
MIC (Streptococcus pneumoniae [40]): 0.5 µg/mL (≈ 1.33 µM)
MIC (Streptococcus pneumoniae [41]): 0.5 µg/mL (≈ 1.33 µM)
MIC (Streptococcus pneumoniae [42]): 0.25 µg/mL (≈ 0.666 µM)
MIC (Streptococcus pneumoniae [43]): 0.25 µg/mL (≈ 0.666 µM)
MIC (Streptococcus pneumoniae [44]): 0.5 µg/mL (≈ 1.33 µM)
MIC (Streptococcus pneumoniae [45]): 0.5 µg/mL (≈ 1.33 µM)
MIC (Streptococcus pneumoniae [46]): 0.125 µg/mL (≈ 0.333 µM)
MIC (Streptococcus pneumoniae [47]): 0.25 µg/mL (≈ 0.666 µM)
